Laboratory results taken from ChEMBL document CHEMBL5260824, “9-Deazapurines as Broad-Spectrum Inhibitors of the ABC Transport Proteins P-Glycoprotein, Multidrug Resistance-Associated Protein 1, and Breast Cancer Resistance Protein” (J Med Chem, 2017).

Tests used:
[1] = target: ATP-dependent translocase ABCB1 (Homo sapiens, UniProt P08183); assay: Inhibition of P-gp (unknown origin) incubated for 30 mins by calcein AM analysis
Outline: (§1)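 A2780/ADR cells (doxorubicin-selected, P-gp overexpressing), about 30,000 per well in Krebs-HEPES buffer pH 7.4, incubated 30 min at 37 °C with compound (100 nM–100 µM added solutions). Calcein AM (3.125 µM solution added) then fluorescence read every 60 s at 37 °C, ex 485/em 520 nm; slope over minutes 5–30 plotted vs log concentration. Cyclosporine A 10 µM = 100% inhibition, buffer = 0%.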

P-gp (ABCB1) [2] = target: T1, P-gp (ABCB1) (Homo sapiens, UniProt P08183); assay: Inhibition of P-gp (unknown origin) at 10 uM incubated for 30 mins by calcein AM analysis relative to control; settings: probe calcein AM; outline: as §1
[3] = target: T2, Broad substrate specificity ATP-binding cassette transporter ABCG2 (Homo sapiens, UniProt Q9UNQ0); assay: Inhibition of BCRP (unknown origin) expressed in dog MDCK-II cells using pheophorbide A as substrate preincubated for 20 mins followed by substrate addition and measured after 120 mins by flow cytometry analysis; type: cell-based
T2 sequence (Q9UNQ0 whole entry): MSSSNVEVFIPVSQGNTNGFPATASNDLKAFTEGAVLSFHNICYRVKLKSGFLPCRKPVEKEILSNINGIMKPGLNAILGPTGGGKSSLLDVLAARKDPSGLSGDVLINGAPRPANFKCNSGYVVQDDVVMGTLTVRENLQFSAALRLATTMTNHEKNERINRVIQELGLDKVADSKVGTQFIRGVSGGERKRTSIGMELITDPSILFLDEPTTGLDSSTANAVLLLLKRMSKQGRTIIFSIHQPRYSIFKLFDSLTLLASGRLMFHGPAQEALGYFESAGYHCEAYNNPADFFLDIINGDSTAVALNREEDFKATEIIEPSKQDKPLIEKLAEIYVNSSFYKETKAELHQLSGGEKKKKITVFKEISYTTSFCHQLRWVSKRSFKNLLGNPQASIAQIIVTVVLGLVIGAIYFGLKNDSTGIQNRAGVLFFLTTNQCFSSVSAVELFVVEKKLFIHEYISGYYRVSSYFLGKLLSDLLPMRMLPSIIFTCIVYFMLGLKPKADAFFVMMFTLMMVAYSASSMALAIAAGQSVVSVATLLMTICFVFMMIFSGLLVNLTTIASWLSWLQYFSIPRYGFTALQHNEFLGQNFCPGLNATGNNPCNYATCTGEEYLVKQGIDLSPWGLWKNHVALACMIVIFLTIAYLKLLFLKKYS
Outline: (§2)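 MDCK II cells transfected with human wild-type BCRP cDNA C-terminally fused to GFP, grown in DMEM/10% FBS. About 45,000 cells per well preincubated 20 min at 37 °C, 5% CO2 with compound (100 nM–100 µM added solutions), then pheophorbide A (5 µM solution added) for 120 min to steady state. Resuspended; flow cytometry, 488 nm excitation, FL3 (≥670 nm); GFP in FL1. Reference inhibitor 24 at 10 µM = 100%.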

MRP1 [4] = target: T3, MRP1 (Homo sapiens, UniProt P33527); assay: Inhibition of MRP1 in human NCI-H69AR cells at 10 uM incubated for 180 mins in presence of daunorubicin by flow cytometry analysis relative to control; type: cell-based; settings: probe daunorubicin
Outline: (§3)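 H69AR cells (doxorubicin-selected small cell lung cancer, RPMI-1640/20% FBS), about 60,000 per well, preincubated 15 min with compound (100 nM–100 µM added solutions, in unsupplemented medium), then daunorubicin (30 µM solution added); steady state after 180 min, 37 °C, 5% CO2. Cells resuspended; flow cytometry, 488 nm excitation, FL3 (≥670 nm). Reference inhibitor 75 at 10 µM = 100%; Imax relative to it.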

[5] = target: Multidrug resistance-associated protein 1 (Homo sapiens, UniProt P33527); assay: Inhibition of MRP1 in human NCI-H69AR cells incubated for 180 mins in presence of daunorubicin by flow cytometry analysis; type: cell-based; outline: as §3
BCRP (ABCG2) = target: T4, BCRP (ABCG2) (Homo sapiens, UniProt Q9UNQ0); assay: Inhibition of BCRP (unknown origin) expressed in dog MDCK-II cells at 10 uM using pheophorbide A as substrate preincubated for 20 mins followed by substrate addition and measured after 120 mins by flow cytometry analysis relative to control; type: cell-based; settings: probe pheophorbide A; outline: as §2
T4 sequence (Q9UNQ0 whole entry): T2 sequence (Q9UNQ0 whole entry)

P-gp (ABCB1) [6] = target: T1, P-gp (ABCB1); assay: Inhibition of P-gp (unknown origin) expressed in dog MDCK-MDR1cells assessed as maximum inhibition at 10 uM by calcein AM accumulation assay relative to control; type: cell-based; settings: MDCK-MDR1 cells, probe calcein AM
MRP1 [7] = target: T3, MRP1; assay: Inhibition of MRP1 in human NCI-H69AR cells assessed as maximum inhibition at 10 uM incubated for 180 mins in presence of daunorubicin by flow cytometry analysis relative to control; type: cell-based; settings: probe daunorubicin; outline: as §3

Chain of Multidrug resistance-associated protein 1 (P33527 whole entry): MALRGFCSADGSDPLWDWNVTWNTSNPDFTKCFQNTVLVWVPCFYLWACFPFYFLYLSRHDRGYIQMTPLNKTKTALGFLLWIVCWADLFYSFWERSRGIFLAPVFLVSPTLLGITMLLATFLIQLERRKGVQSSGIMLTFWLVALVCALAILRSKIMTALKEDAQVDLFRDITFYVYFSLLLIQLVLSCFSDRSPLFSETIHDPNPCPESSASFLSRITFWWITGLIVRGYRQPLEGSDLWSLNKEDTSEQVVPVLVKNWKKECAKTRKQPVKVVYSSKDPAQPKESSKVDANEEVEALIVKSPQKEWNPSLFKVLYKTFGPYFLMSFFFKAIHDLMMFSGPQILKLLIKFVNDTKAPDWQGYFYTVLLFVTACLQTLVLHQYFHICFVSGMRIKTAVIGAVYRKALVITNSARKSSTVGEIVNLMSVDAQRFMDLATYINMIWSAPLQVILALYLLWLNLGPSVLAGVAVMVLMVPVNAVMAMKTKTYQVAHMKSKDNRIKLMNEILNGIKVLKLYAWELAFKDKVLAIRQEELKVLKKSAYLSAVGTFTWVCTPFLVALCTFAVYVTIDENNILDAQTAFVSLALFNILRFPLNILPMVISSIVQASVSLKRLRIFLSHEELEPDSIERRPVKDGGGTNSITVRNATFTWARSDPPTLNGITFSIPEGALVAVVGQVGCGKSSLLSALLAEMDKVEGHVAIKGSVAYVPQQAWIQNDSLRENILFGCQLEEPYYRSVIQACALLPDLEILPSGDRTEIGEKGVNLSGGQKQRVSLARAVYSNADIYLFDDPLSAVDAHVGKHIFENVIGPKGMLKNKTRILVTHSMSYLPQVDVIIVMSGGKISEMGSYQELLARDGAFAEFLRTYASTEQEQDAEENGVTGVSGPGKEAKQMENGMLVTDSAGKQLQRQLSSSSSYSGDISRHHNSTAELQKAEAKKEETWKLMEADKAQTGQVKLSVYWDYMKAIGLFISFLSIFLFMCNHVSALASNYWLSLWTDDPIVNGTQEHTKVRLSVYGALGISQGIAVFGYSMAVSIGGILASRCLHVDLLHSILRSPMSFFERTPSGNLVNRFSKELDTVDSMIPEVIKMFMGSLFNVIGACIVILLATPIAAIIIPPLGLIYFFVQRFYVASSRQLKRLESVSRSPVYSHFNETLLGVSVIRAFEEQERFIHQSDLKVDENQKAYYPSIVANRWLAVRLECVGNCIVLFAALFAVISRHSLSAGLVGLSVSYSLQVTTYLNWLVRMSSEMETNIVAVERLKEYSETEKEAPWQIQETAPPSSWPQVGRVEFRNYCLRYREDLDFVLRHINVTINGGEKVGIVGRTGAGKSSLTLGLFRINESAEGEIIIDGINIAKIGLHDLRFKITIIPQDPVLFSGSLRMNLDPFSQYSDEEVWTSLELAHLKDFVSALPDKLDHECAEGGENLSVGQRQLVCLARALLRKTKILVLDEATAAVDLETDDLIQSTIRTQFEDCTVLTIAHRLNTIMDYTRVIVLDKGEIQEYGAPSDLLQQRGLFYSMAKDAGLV
T3 sequence (P33527 whole entry): as above
T1 sequence (P08183 whole entry): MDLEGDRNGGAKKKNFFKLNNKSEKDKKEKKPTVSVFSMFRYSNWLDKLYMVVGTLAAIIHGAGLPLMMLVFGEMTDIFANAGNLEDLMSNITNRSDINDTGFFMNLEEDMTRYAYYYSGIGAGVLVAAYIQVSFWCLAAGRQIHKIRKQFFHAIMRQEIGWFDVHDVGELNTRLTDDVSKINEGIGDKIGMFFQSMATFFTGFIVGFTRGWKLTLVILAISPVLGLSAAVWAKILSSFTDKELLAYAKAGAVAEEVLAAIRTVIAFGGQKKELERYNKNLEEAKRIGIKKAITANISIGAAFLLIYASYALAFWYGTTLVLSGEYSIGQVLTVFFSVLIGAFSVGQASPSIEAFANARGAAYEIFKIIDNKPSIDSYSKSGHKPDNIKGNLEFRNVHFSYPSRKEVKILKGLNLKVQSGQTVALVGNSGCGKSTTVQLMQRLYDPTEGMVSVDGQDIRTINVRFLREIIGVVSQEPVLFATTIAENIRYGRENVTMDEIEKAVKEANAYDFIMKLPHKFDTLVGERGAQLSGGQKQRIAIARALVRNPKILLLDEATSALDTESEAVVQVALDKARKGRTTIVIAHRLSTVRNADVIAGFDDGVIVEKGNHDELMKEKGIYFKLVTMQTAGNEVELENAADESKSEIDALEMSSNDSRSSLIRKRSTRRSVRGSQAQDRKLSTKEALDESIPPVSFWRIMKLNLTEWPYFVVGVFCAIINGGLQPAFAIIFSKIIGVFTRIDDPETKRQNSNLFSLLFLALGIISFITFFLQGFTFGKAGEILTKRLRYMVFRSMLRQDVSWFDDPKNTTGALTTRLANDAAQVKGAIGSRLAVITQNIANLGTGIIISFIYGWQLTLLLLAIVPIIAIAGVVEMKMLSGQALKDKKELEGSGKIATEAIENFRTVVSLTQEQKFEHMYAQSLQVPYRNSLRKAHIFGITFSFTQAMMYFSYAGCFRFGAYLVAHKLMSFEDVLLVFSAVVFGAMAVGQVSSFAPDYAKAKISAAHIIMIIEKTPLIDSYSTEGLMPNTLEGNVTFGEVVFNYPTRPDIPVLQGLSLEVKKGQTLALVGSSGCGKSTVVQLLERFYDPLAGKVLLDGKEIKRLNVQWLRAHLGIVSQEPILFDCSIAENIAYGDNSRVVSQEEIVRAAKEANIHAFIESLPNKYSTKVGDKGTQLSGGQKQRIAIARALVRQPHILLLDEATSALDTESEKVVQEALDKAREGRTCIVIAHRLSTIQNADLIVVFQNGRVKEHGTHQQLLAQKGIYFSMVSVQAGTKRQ
Chain of ATP-dependent translocase ABCB1 (P08183 whole entry): as above

Structure (SMILES)	IC50 [1] [nM]	inhibition at 0.5 h, 10 µM (P-gp (ABCB1) [2]) [%]	IC50 [3] [nM]	inhibition at 3 h, 10 µM (MRP1 [4]) [%]	IC50 [5] [nM]	inhibition at 2 h, 10 µM (BCRP (ABCG2)) [%]	inhibition at 10 µM (P-gp (ABCB1) [6]) [%]	inhibition at 3 h, 10 µM (MRP1 [7]) [%]
N#Cc1c2n(c3c(N4CCN(CCc5ccccc5)CC4)ncnc13)CCCC2	9630							
N#Cc1c2n(c3c(N4CCN(Cc5ccc6c(c5)OCO6)CC4)ncnc13)CCCC2	13900	> 25	14600	> 25	322	> 25		
CCn1cc(C#N)c2ncnc(N3CCN(CCc4c[nH]c5ccccc45)CC3)c21			13800	> 25	855	> 25		
N#Cc1c2n(c3c(N4CCN(CCc5ccncc5)CC4)ncnc13)CCCCC2		> 25	12400	25	1140	> 25		
COc1ccccc1-n1cc(C#N)c2ncnc(N3CCN(Cc4ccccc4)CC3)c21	19100	> 25	37900	> 25	327	> 25		
CCOc1ccc(-n2cc(C#N)c3ncnc(N4CCN(CCc5ccccc5)CC4)c32)cc1		> 25		> 25	1320	> 25		
N#Cc1c2n(c3c(N4CCN(Cc5ccc6c(c5)OCO6)CC4)ncnc13)CCCCC2	5710	> 25	23700	> 25	1020	> 25		
N#Cc1cn(-c2ccccc2)c2c(N3CCN(CCc4c[nH]c5ccccc45)CC3)ncnc12	1280	> 25		> 25	328	> 25		
N#Cc1cn(CCc2ccccc2)c2c(N3CCN(CCc4c[nH]c5ccccc45)CC3)ncnc12	1640	> 25	1390	> 25	524	> 25		
N#Cc1c2n(c3c(N4CCN(c5ccccn5)CC4)ncnc13)CCCC2		> 25	4860	25	1020	> 25		
CCOc1ccc(-n2cc(C#N)c3ncnc(N4CCN(Cc5ccccc5)CC4)c32)cc1	7290	> 25		> 25	859	> 25		
N#Cc1cn(Cc2ccccc2)c2c(N3CCN(CCc4c[nH]c5ccccc45)CC3)ncnc12	4480	> 25	4070	> 25	405	> 25		
c1ccc(N2CCN(c3ncnc4c3[nH]c3ccccc34)CC2)nc1	5000	> 25	1810	> 25	495	> 25	30	
N#Cc1c2n(c3c(NCCc4c[nH]c5ccccc45)ncnc13)CCCC2		> 25		25	957	> 25		
CCCn1cc(C#N)c2ncnc(N3CCN(CCc4c[nH]c5ccccc45)CC3)c21				> 25	468			
N#Cc1c2n(c3c(N4CCN(CCc5ccncc5)CC4)ncnc13)CCCC2		> 25	27800	25	672	> 25		
N#Cc1c2n(c3c(N4CCN(C(=O)c5ccco5)CC4)ncnc13)CCCCC2		> 25	12900	> 25	1010	> 25		
N#Cc1cn(CCc2ccccc2)c2c(N3CCN(Cc4ccc5c(c4)OCO5)CC3)ncnc12		> 25		> 25	1800	> 25		
Cn1cc(C#N)c2ncnc(N3CCN(CCc4c[nH]c5ccccc45)CC3)c21				> 25	337			
c1ccc(N2CCN(c3ncnc4c3[nH]c3ccccc34)CC2)cc1		> 25	1100	> 25	146	> 25	30	60
N#Cc1c2n(c3c(N4CCN(c5ccccn5)CC4)ncnc13)CCCCC2		> 25		25		> 25		
N#Cc1c2n(c3c(N4CCN(CCc5c[nH]c6ccccc56)CC4)ncnc13)CCCCC2	1710	> 25		25	289	> 25		
N#Cc1c2n(c3c(N4CCN(C(=O)c5ccco5)CC4)ncnc13)CCCC2		> 25	29500	> 25	883	> 25		
COc1ccccc1-n1cc(C#N)c2ncnc(N3CCN(CCc4ccccc4)CC3)c21		> 25		> 25	638	> 25		
N#Cc1cn(-c2ccccc2)c2c(N3CCN(Cc4ccc5c(c4)OCO5)CC3)ncnc12		> 25		> 25	751	> 25		
N#Cc1cn(C2CC2)c2c(N3CCN(CCc4c[nH]c5ccccc45)CC3)ncnc12	3850	> 25	18900	> 25	316	> 25		
